Consider eleven molecules from publication PMC5614685 (Biochemistry and Biophysics Reports, 2017).

In general, koff refers to the first-order rate constant of dissociation. Lower therefore signals slow dissociation. A word on the Kd: it is the free concentration of one partner at which half of the binding sites on the other are occupied at equilibrium, for simple one-to-one binding. High values mean a looser complex, low ones a tighter complex.

Data set [1] addresses T1, ActRIIB-Fc (Homo sapiens, UniProt Q13705).
T1 sequence (Q13705 19-135): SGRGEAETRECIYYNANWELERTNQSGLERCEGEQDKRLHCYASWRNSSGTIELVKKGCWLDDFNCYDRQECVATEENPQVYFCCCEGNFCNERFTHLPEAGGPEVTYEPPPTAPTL
The data set is described as follows: SPR binding assay, ActRIIB-Fc. The gist of the method: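 ActRIIB-Fc immobilized on a CM5 chip by amine coupling to about 3000 RU in PBS/0.01% P20 at 22 °C. Peptide concentration series injected in PBS/0.01% P20/1% DMSO at 75 μL/min: 60 s contact, up to 60 s dissociation. Double-referenced data globally fitted to a 1:1 model for kon and koff, KD = koff/kon. For fast off-rates, KD from a steady-state 1:1 fit.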
For orientation: Surface plasmon resonance follows binding to a sensor surface in real time, without labels.

Data set [2] deals with T2, ActRIIA-Fc (Homo sapiens, UniProt P27037). In words: SPR binding assay, ActRIIA-Fc. The gist of the method:
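ActRIIA-Fc amine-coupled to a CM5 chip to about 9000 RU in PBS/0.01% P20 at 22 °C. Peptide concentration series run in PBS/0.01% P20/1% DMSO at 75 μL/min: 60 s association, up to 60 s dissociation. Sensorgrams double-referenced and globally fitted to a 1:1 model, KD = koff/kon. For fast off-rates, KD taken from a 1:1 steady-state fit.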

Data set [3] deals with T2, ActRIIA-Fc. The data set is described as follows: Plate ELISA, ligand binding of ActRIIA-Fc. The conditions noted are these: ligand directly coated; HRP anti-human IgG Fc, chemiluminescence. In short, it runs like this:
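Wells coated directly with each ligand overnight at 4 °C, then blocked with 0.5% BSA in PBS for 2 h at room temperature. ActRIIA-Fc added, then washed three times with PBST. Bound Fc protein detected with HRP goat anti-human IgG Fc (5000-fold dilution in 0.5% BSA/PBS) and a chemiluminescence reagent.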

Data set [4] deals with T1, ActRIIB-Fc. The data set is described as follows: Plate ELISA, ligand binding of ActRIIB-Fc. The conditions noted are these: ligand directly coated; HRP anti-human IgG Fc, chemiluminescence.
The subject of another data set is mice. Conditions: injection to mice; ref Suragani et al. [9]; cited from earlier work.
For data set [5], the target named is ActRIIA-Fc (UniProt P27037). The data set is described as follows: SPR.
Sequence of ActRIIA-Fc (UniProt P27037) (P27037 20-135): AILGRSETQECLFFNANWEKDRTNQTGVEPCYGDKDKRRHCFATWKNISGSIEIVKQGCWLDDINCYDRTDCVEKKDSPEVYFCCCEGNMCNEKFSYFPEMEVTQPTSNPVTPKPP
The target in data set [6] is T3, ActRIIB-Fc (extracellular domain of human ActRIIB, activin receptor type-2B, fused to human IgG-Fc) (human, UniProt Q13705 19-135).
T3 sequence: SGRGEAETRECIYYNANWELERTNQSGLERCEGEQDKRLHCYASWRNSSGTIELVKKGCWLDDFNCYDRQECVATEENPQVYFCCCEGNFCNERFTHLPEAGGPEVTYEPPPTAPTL
In words: SPR.

Data set [7] addresses T3, ActRIIB-Fc (extracellular domain of …). The data set is described as follows: SPR. The source holds these as a separate data set.
The test system of a further data set is ActRIIB-Fc/ActRIIA-Fc. The conditions noted are these: ref [3]; cited from earlier work.

Like-named read-outs stand apart in the source and are kept apart here. Bridge positions count the residues as written; N and C are the ends. Ends that are not written are not given here. Peptide text beside a SMILES is read from it.

`CC[C@H](C)[C@@H]1NC(=O)[C@H](CCCNC(=N)N)NC(=O)[C@H](CCCNC(=N)N)NC(=O)[C@H](C(C)C)NC(=O)[C@H](CO)NC(=O)[C@H]([C@@H](C)O)NC(=O)CNC(=O)[C@H](Cc2ccccc2)NC(=O)[C@@H](NC(=O)[C@@H](N)C(C)C)CSSC[C@@H](C(=O)N[C@H](C(=O)O)C(C)C)NC1=O` [AR2mini] (H-VCFGTSVRRICV-OH; disulfide 2-11) displayed a koff on ActRIIB-Fc [1] of over 0.1 s⁻¹.
On the same count and under the same terms, for `C[C@@H]1NC(=O)[C@H](CCCNC(=N)N)NC(=O)[C@H]([C@@H](C)O)NC(=O)[C@@H](NC(=O)[C@H](CCC(N)=O)NC(=O)[C@H](Cc2ccccc2)NC(=O)[C@@H]2CCCN2)CSSC[C@@H](C(=O)N[C@H](C(=O)N[C@@H](CCCCN)C(=O)N[C@@H](CO)C(=O)O)[C@@H](C)O)NC(=O)[C@H](Cc2ccc(O)cc2)NC(=O)[C@H](Cc2ccc(O)cc2)NC(=O)[C@H](Cc2c[nH]c3ccccc23)NC(=O)CNC(=O)[C@H](CC(=O)O)NC(=O)[C@H](CCCNC(=N)N)NC1=O` [AR8] (H-PFQCTRARDGWYYCTKS-OH; disulfide 4-14) the value was over 0.1 s⁻¹.
At ActRIIA-Fc [2], `CC(C)C[C@@H]1NC(=O)[C@H]([C@@H](C)O)NC(=O)[C@H](CCCCN)NC(=O)[C@@H]2CCCN2C(=O)[C@H](Cc2c[nH]c3ccccc23)NC(=O)[C@@H](NC(=O)[C@H](CCCCN)NC(=O)[C@H](Cc2ccc(O)cc2)NC(=O)[C@@H](N)Cc2c[nH]cn2)CSSC[C@@H](C(=O)N[C@@H](Cc2c[nH]c3ccccc23)C(=O)N[C@@H](CC(N)=O)C(=O)N[C@@H](Cc2c[nH]cn2)C(=O)O)NC(=O)[C@H](CCCCN)NC(=O)[C@H](Cc2ccccc2)NC1=O` [AR9] (H-HYKCWPKTLFKCWNH-OH; disulfide 4-12) came in with a dissociation constant Kd of over 100 µM. Besides, at ActRIIB-Fc [1], the koff is 0.049 s⁻¹.
Consider “GDF11: growth differentiation factor 11, R&D Systems (1958-GD)”, for which the “binding to ActRIIA-Fc (plate ELISA), in words” value (“binding to ActRIIA-Fc” for short) with ActRIIA-Fc [3] was “binds to activin A and GDF11”. Further, the “binding to ActRIIB-Fc (plate ELISA), in words” value (from here on “binding to ActRIIB-Fc”) in the data set with ActRIIB-Fc [4] was “binds to activin A, MSTN, and GDF11 in a concentration-dependent manner”. For the same molecule, in the data set on mice, the “anemia, in words” value is listed as “causes anemia”.
As for “MSTN: recombinant mature human MSTN (myostatin), ActRIIB ligand”, in the data set with ActRIIA-Fc [3], the “binding to ActRIIA-Fc” value is “but not MSTN”. In the data set with ActRIIB-Fc [4], the “binding to ActRIIB-Fc” value is “binds to activin A, MSTN, and GDF11 in a concentration-dependent manner”.
Consider “activin A: ActRIIB ligand, purchased from R&D Systems (338-AC)”, for which, in the data set with ActRIIA-Fc [3], the “binding to ActRIIA-Fc” value was “binds to activin A and GDF11”. For the same molecule, in the data set with ActRIIB-Fc [4], the “binding to ActRIIB-Fc” value is “binds to activin A, MSTN, and GDF11 in a concentration-dependent manner”.
With VCFGTSVRRICV-OH (disulfide 2-11 (inferred)) [AR2mini], the figures for the dissociation constant Kd (with ActRIIA-Fc [5]; in [6]) were 19 µM and 1.8 µM, respectively.
For PFQCTRARDGWYYCTKS-OH (disulfide 4-14 (inferred)) [AR8], the dissociation constant Kd with ActRIIA-Fc [5] was 18 µM; in [7], 3.6 µM.

B1: BMP9: bone morphogenetic protein 9, R&D Systems (3209-BP) (protein, UniProt Q9UK05 320-429, looked up)
Growth/differentiation factor …: SAGAGSHCQKTSLRVNFEDIGWDSWIIAPKEYEAYECKGGCFFPLADDVTPTKHAIVQTLVHLKFPTKVGKACCVPTKLSPISVLYKDDMGVPTLKYHYEGMSVAECGCR
In the case of B1, the “PPI with ActRIIB-Fc/ActRIIA-Fc, in words” value with ActRIIB-Fc/ActRIIA-Fc is recorded as “have been previously reported”.
HYKCWPKTLFKCWNH-OH (disulfide 4-12 (inferred)) [AR9] returned a Kd in data set [6] of 0.86 µM.
Still for that read-out and setting: for VCDGTSVPRICV-OH (disulfide 2-11 (inferred)) [AR2mut] the value was over 100 µM.
